Rows were chosen to be rich in hits. Some 2.5% of all compounds tested hit in one or more screens of this group.
TRPC6 inhibitor: blocks the mouse TRPC6 cation channel; Q61143; B-score at 10 µM; hit rate 1.1% among 310,000; HEK293-TRPC6, membrane potential dye, ACh-evoked depolarization; hits give low values;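 active = B-score under library mean minus 3 SD, initial fluorescence not abnormally high, positive integrated signal ratio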;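 also: B-score derived from integrated fluorescence ratio over the kinetic read; more negative B-score means stronger inhibition of depolarization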
TRPC4 block: inhibitors of mouse TRPC4 channel; HEK293 TRPC4beta/mu-opioid, DAMGO-evoked Fluo4 calcium flux; hits give low values; B-score at 10 µM; hit rate 0.39% among 300,000; AID 2247;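 active = B-score over 3 SD under the library average, no early fluorescence shift, positive overall ratio signal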
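Signal: kinetic Fluo4 fluorescence imaging of calcium influx. Material: stable TRPC4beta/mu-opioid receptor HEK293 cells. Probe or stimulus: DAMGO in two steps, submaximal then maximal.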
Pemphigus Ab inh: human desmoglein-3 autoantibody binding inhibition; P32926; DSG3-coupled beads, scFv-anti-DSG3-GFP binding, flow cytometry; hits give low values; binding (percent of control), % at 10 µM; hit rate 0.48% among 310,000; AID 588358;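 active = binding more than 3 SD below its plate's average and above zero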;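 also: hits lower antibody fragment binding to DSG3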
Target sequence (P32926 whole entry, looked up, the tested form may be a part): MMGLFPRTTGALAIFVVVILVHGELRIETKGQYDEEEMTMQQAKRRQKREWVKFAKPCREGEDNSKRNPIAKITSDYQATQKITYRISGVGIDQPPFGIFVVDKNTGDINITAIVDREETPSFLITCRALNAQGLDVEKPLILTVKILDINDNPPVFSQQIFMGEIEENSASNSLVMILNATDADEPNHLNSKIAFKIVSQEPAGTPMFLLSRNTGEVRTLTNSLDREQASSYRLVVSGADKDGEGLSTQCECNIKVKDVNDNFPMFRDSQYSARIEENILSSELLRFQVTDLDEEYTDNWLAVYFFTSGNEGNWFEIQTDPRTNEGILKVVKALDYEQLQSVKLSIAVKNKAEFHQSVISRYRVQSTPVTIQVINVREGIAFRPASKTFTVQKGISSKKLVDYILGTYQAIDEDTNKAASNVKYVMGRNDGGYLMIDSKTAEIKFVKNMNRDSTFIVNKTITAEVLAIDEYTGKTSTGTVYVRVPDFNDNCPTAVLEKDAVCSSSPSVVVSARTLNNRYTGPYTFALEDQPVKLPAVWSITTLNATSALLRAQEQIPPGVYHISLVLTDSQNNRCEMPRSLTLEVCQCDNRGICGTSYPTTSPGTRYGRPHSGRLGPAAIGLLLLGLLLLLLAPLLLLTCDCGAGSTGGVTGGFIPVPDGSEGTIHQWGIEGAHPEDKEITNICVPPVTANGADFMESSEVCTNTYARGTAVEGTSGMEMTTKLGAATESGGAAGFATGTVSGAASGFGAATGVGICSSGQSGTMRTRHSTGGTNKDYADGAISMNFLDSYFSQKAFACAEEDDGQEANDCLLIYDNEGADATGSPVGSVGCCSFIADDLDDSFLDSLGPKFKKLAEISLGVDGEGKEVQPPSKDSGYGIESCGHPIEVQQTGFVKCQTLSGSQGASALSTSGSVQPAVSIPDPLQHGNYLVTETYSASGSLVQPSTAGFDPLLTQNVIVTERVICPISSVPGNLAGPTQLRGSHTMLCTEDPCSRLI
TRPC4 PAM: allosterically enhances the mouse TRPC4 cation channel | Q9QUQ5 | HEK293 TRPC4beta/mu-opioid, DAMGO EC20, Fluo-4 Ca2+ flux; hits give high values | B-score at 10 µM | hit rate 0.42% among 310,000;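 active = B-score of calcium response area above 5 SD of library B-scores, with initial fluorescence ratio within 5 SD of library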;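 also: B-score of integrated fluorescence ratio over time as area under calcium response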
TRPC4 agonist: TRPC4 (mouse) channel activation; HEK293 TRPC4beta/mu-opioid, Fluo4 calcium fluorescence; hits give high values; B-score at 10 µM; Q9QUQ5; AID 2237; hit rate 0.49% among 310,000;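 active = B-score above 5 SD of library B-scores, and initial fluorescence ratio not above library mean plus 5 SD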;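 also: positive B-score marks a calcium rise read as TRPC4 activation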
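System: HEK293 cells stably co-expressing mouse TRPC4beta and mu-opioid receptor; Schedule: Fluo4 dye loading 45 min at room temperature, 110 s recording; Detection: Fluo4 fluorescence, kinetic; Evaluation: B-scored integrated calcium fluorescence ratio; Controls: buffer (low) and maximal DAMGO (high).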
TRPC6 activator: activates the mouse TRPC6 cation channel. hit rate 0.13% among 310,000. B-score at 10 µM. Q61143. HEK293-TRPC6 membrane potential dye fluorescence; hits give high values;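 active = B-score of the integrated fluorescence ratio above library mean plus 3 SD, and starting fluorescence ratio within library mean plus 5 SD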;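 also: higher score means more depolarization so channel activation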
TRPC4 spec 2: second selectivity test of TRPC6 inhibitors: effect on mouse TRPC4; HEK293 TRPC4/MOR, membrane potential dye fluorescence; channel activated by saturating DAMGO dose; hit rate 42% among 920; shares compounds with TRPC6 inhibitor; AID 2776; inhibition, % at 10 µM;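 active = compounds whose fluorescence signal differed from control wells by over 3 SD, either direction, in both duplicate plates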
TRPC4 spec: selectivity of TRPC6 inhibitors: effect on mouse TRPC4. shares compounds with TRPC6 inhibitor. HEK293 TRPC4/mu-opioid, membrane potential fluorescence. activity change, negative = inhibition, % at 10 µM. hit rate 61% among 920. AID 2777;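 active = rise or fall in signal beyond 3 SD of buffer-only wells in both replicate plates, either sign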;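 also: integrated kinetic ratio of fluorescence range over baseline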
HEK293 MPD ctr 2-1: parental HEK293 nonspecific activity of TRPC6 inhibitors, second screen | shares compounds with TRPC6 inhibitor | parental HEK293 membrane potential dye fluorescence; maximal acetylcholine challenge after compound addition | signal change vs control, % at 10 µM | hit rate 31% among 920 | AID 2779;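 active = membrane potential signal moving either way by over 3 SD of the maximum-effect control, in both duplicate plates, meaning non-specific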
HEK293 MPD ctr-1: parental HEK293 nonspecific activity of TRPC6 inhibitors; shares compounds with TRPC6 inhibitor; parental HEK293 membrane potential dye fluorescence; membrane potential signal change, % at 10 µM; hit rate 60% among 920; AID 2780;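 active = membrane potential signal shifting up or down by more than 3 SD of buffer-only wells, on both duplicate plates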
HEK293 MPD ctr-2: checks TRPC6 modulator effects in parental HEK293 cells. shares compounds with TRPC6 inhibitor. membrane potential dye fluorescence. hit rate 51% among 2,400. membrane potential signal change, % at 10 µM;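 active = membrane potential signal moves up or down beyond 5 SD from buffer-only wells, on both duplicate plates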
HEK293 MPD ctr 2-2: second check of TRPC6 modulator effects in parental HEK293 cells | shares compounds with TRPC6 inhibitor | membrane potential dye fluorescence; after compound, maximal acetylcholine stimulation | inhibition, % at 10 µM | hit rate 14% among 2,400 | AID 488926;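 active = membrane potential signal drops by more than 5 SD from the mean control signal, in both duplicate plates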;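 also: plate controls were acetylcholine ECmax control wells for no effect and buffer only wells for full effect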
TRPC4 ctr mod: selectivity of TRPC6 modulators against mouse TRPC4; HEK293 TRPC4/mu-opioid, membrane potential fluorescence; hit rate 69% among 2,400; shares compounds with TRPC6 inhibitor; percent change from control (negative = decrease, positive = increase), % at 10 µM;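 active = membrane potential signal moved up or down beyond 5 SD of buffer control wells, in both duplicate plates, actives on both sides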;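 also: plate controls were assay buffer wells for no effect and DAMGO maximal-effect wells for full effect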
TRPC4/MOR inh 2: second check of whether TRPC6 modulators also affect mouse TRPC4; inhibition, % at 10 µM; HEK293 TRPC4/mu-opioid, membrane potential dye fluorescence; stimulated with maximal-effect DAMGO; shares compounds with TRPC6 inhibitor; hit rate 55% among 2,400;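 active = drop in membrane potential signal beyond 5 SD of the control wells in both duplicate plates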;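 also: TRPC4 counter screen for TRPC6 hits run under conditions tuned for TRPC6 not TRPC4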
TRPC6 inh conf: confirmation of mouse TRPC6 inhibitors; AID 488960; shares compounds with TRPC6 inhibitor; HEK293-TRPC6, membrane potential dye, ACh-evoked depolarization; hit rate 43% among 3,300; inhibition, % at 10 µM;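 active = fluorescence ratio falls more than 5 SD below the full-stimulation control mean, in both duplicate runs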;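 also: integrated fluorescence ratio of peak minus minimum over baseline after agonist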
TRPC6 act conf: confirmation of mouse TRPC6 activators; shares compounds with TRPC6 inhibitor; HEK293-TRPC6 membrane potential dye fluorescence, FDSS; activation, % at 10 µM; AID 488961; hit rate 11% among 2,800;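 active = ratio signal rise beyond 5 SD above unstimulated control wells' mean, seen in both duplicate runs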;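 also: plate controls were buffer EC0 wells for no effect and acetylcholine ECmax response for full effect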
Numbers without * were called inactive; i = inactive; x = no result shown.

SMILES	TRPC6 inhibitor	TRPC4 block	Pemphigus Ab inh	TRPC4 PAM	TRPC4 agonist	TRPC6 activator	HEK293 MPD ctr-2	HEK293 MPD ctr 2-2	TRPC4 ctr mod	TRPC4/MOR inh 2	TRPC6 inh conf	TRPC6 act conf	others
COCc1cc(C)nc(SCC[N+](C)(C)CC(=O)Nc2cccc(C)c2)c1C#N	-7*	i	117	i	i	i	x	x	x	x	i	i	TRPC4 spec 2=i;TRPC4 spec=-13%*;HEK293 MPD ctr 2-1=i;HEK293 MPD ctr-1=-170%*
COC(=O)Cc1sc(-c2ccccn2)nc1-c1ccccc1	-5.7*	i	100	i	i	i	i	i	12%*	i	i	i
CC1=NN(C(N)=S)C(=O)C1N=Nc1cccc([N+](=O)[O-])c1 (configuration not stated)	-5.3*	i	118	i	i	i	i	i	i	i	i	i
Cc1cc(/C=C2\SC(N)=NC2=O)c(C)n1-c1ccc(F)cc1	i	i	94	i	i	i	x	x	x	x	x	x
COc1cc(CNCCc2ccccc2F)ccc1OCc1ccc(Cl)nc1	-7.7*	i	101	i	i	i	x	x	x	x	60%*	i	TRPC4 spec 2=48%*;TRPC4 spec=i;HEK293 MPD ctr 2-1=226%*;HEK293 MPD ctr-1=3.9%*
CCOC(=O)N1CCc2c(sc(NC(=O)CN3CCOCC3)c2C(=O)Nc2ccccc2)C1	i	i	105	i	i	i	x	x	x	x	x	x
O=C(CSc1nc2c(c(=O)n1-c1ccc(Br)cc1)SCC2)NCC1CCCO1 (configuration not stated)	-5*	i	99	i	i	i	108%*	i	25%*	32%*	51%*	x
CC(C)CN=c1cc(-c2ccccc2)oc2ccc(Cl)cc12	-7.4*	i	107	i	i	i	x	x	x	x	i	i	TRPC4 spec 2=76%*;TRPC4 spec=-14%*;HEK293 MPD ctr 2-1=i;HEK293 MPD ctr-1=-268%*
OCC1(CCc2ccccc2)CCN(C/C=C/c2ccccc2)CC1	i	i	103	i	i	i	x	x	x	x	x	x
CC1(c2ccc(OC(F)F)cc2)NC(=O)N(CC(=O)Nc2cccnc2Cl)C1=O (configuration not stated)	i	i	94	i	62*	i	x	x	x	x	x	x
Fc1ccc(C2CCCCN2Cc2nc(CC3CC3)no2)cc1 (configuration not stated)	i	i	82	i	i	i	x	x	x	x	x	x
COc1ccc(-n2c(-c3ccccc3)c[n+]3c2CCC3)cc1	-5.4*	i	x	i	i	i	-104%*	i	-18%*	i	40%*	i
O=C(O)c1ccc(N=N/C(=N\Nc2ccc(C(=O)O)cc2)c2ccccc2)cc1	i	i	x	i	i	i	x	x	x	x	x	x
CC(C)c1ccc(S(=O)(=O)/N=C2\C=C(NS(=O)(=O)c3ccccc3)C(=O)c3ccccc32)cc1	-5.3*	-13*	92	i	i	i	-170%*	64%*	-30%*	80%*	68%*	i
COc1ccc(C(=O)N/C(=C\c2cn(C)c3ccccc23)C(=O)OCCN(C)C)cc1	-6.1*	i	113	i	i	i	i	i	i	53%*	45%*	i
Cc1ccc(-n2ncc3c(=O)[nH]c(SCC(=O)N4CCOCC4)nc32)cc1	i	i	94	i	i	i	x	x	x	x	x	x
O=C(COc1cccc(C(F)(F)F)c1)Nc1cccc(S(=O)(=O)NC2=NCCCCC2)c1	x	x	115	x	x	x	x	x	x	x	x	x
CCOc1cc(CNCC(C)C)cc(Cl)c1OCc1ccccc1	i	i	102	i	i	i	x	x	x	x	x	x
Cc1ccc2nc(N(CCCN(C)C)C(=O)c3ccc(S(=O)(=O)N(C)C)cc3)sc2c1	i	i	x	i	i	i	x	x	x	x	x	x
CC(=O)N1CCc2cc(S(=O)(=O)NCCC(=O)NCCc3ccc(Cl)cc3)ccc21	i	i	104	i	i	i	x	x	x	x	x	x
CCN(CC)C(=O)c1csc(Nc2ccc(C)cc2)n1	-5.8*	i	97	i	i	i	i	i	i	i	i	i
CCOC(=O)c1cnc2ccc(Br)cc2c1NCCO	i	i	89	i	i	i	x	x	x	x	x	x
CCN(CC)CCN(C(=O)c1ccc2c(c1)CCCC2)c1nc2ccc(F)cc2s1	i	i	104	i	i	i	x	x	x	x	x	x
CC(=O)c1csc(COc2ccc(Cl)cc2)n1	i	i	109	i	i	i	x	x	x	x	x	x
O=C(COC(=O)c1ccccc1C(=O)c1ccccc1)NCCc1ccccc1	i	i	113	i	i	i	x	x	x	x	x	x
CN(CC(=O)NC1CCN(Cc2ccccc2)CC1)S(=O)(=O)c1ccc2c(c1)c(=O)n(C)c(=O)n2C	-6*	i	101	i	i	i	i	i	-11%*	i	i	i
COc1cccc(CN(C)Cc2nc3cc(C(F)(F)F)ccc3c(=O)[nH]2)c1	i	i	92	i	i	i	x	x	x	x	x	x

Screens: PubChem, several laboratories
